Data: ChEMBL document CHEMBL2331485, “Pyrimidoaminotropanes as potent, selective, and efficacious small molecule kinase inhibitors of the mammalian target of rapamycin (mTOR)” (J Med Chem, 2013)
The source made the active and inactive calls. No cut-off for these calls is given here.

Key:
[1] = Plasma protein binding in mouse at 5 uM after 4 hrs by rapid equilibrium dialysis; type: ADME, cell-free; conditions: read-out: PPB (converted)
[2] = Kinetic solubility of the compound; type: physicochemical; conditions: for solubility kinetic: read-out: Kinetic_solubility
[3] = Plasma protein binding in rat at 5 uM after 4 hrs by rapid equilibrium dialysis; type: ADME, cell-free; conditions: read-out: PPB (converted)
PC-3 = test: Cytotoxicity against human PC3 cells after 4 days by CellTiter-Glo assay; conditions: PC-3, 96 h
[4] = Oral bioavailability in mouse at 5 mg/kg; type: ADME, organism-based; conditions: in vivo
Outline: (§1)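 Mouse PK used iv dosing at 1 mg/kg as a 60% PEG solution and po dosing at 5 mg/kg as a suspension in MCT. Clearance, unbound clearance, Vss, t1/2 and oral bioavailability were derived from these doses.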

[5] = Cytotoxicity against human MCF7 neo/Her2 cells after 3 days by CellTiter-Glo assay; conditions: MCF7, 72 h
[6] = Clearance in mouse at 1 mg/kg, iv; type: ADME, organism-based; parameters: dose 1 mg/kg, route intravenous; conditions: in vivo; outline: as §1
[7] = Clearance in rat liver microsomes; type: ADME, Microsome
[8] = Half life in mouse at 1 mg/kg, iv; type: ADME, organism-based; parameters: dose 1 mg/kg, route intravenous; conditions: in vivo; outline: as §1
[9] = Clearance in mouse liver microsomes; type: ADME, Microsome
[10] = Clearance in human liver microsomes; type: ADME, Microsome
Mus musculus [11] = test: Unbound clearance in mouse at 1 mg/kg, iv; type: ADME, organism-based; parameters: dose 1 mg/kg, route intravenous; conditions: in vivo; outline: as §1
[12] = Inhibition of mTORC2 in human NCI-PC3 cells assessed as inhibition of AKT phosphorylation
[13] = Volume of distribution at steady state in mouse at 1 mg/kg, iv; type: ADME, organism-based; parameters: dose 1 mg/kg, route intravenous; conditions: in vivo, read-out: Vdss; outline: as §1
[14] = Plasma protein binding in human at 5 uM after 4 hrs by rapid equilibrium dialysis; type: ADME, cell-free; conditions: read-out: PPB (converted)
[15] = Half life in iv dosed dog; type: ADME, organism-based, Canis lupus familiaris; conditions: in vivo
[16] = Blood clearance in iv dosed dog; type: ADME, organism-based, Canis lupus familiaris; conditions: whole blood
Cytochrome P450 3A4 = Cytochrome P450 3A4 (Homo sapiens, UniProt P08684); test: Time dependent inhibition of human CYP3A4 preincubated for 30 mins in presence of NADPH; type: ADME
Cytochrome P450 3A4, sequence (P08684 whole entry): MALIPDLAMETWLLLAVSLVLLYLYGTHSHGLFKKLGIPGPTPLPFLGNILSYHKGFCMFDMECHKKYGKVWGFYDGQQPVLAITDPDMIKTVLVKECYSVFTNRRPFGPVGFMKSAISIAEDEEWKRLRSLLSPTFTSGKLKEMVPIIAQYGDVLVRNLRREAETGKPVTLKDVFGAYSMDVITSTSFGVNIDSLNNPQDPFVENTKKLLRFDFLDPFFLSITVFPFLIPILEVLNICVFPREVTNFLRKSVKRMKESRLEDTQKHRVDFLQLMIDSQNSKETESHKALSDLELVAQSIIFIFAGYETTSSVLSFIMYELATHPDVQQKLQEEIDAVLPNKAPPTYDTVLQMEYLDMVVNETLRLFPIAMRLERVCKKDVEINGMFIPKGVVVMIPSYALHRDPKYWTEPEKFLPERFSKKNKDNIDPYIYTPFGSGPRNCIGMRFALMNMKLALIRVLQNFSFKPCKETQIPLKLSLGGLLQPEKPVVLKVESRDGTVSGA
Outline: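 TDI IC50 is the inhibitor concentration giving 50% loss of CYP3A4 activity after a 30 min pre-incubation with NADPH. It is reported as clean where no IC50 could be measured.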

[17] = Antitumor activity against human MCF7-neo/Her2 xenografted in nude mouse at 12.5 mg/kg, qd measured after 14 days; type: functional; conditions: 336 h, read-out: TGI
mTORC1 = mTORC1 (Homo sapiens, UniProt P42345); test: Inhibition of mTORC1 in human NCI-PC3 cells assessed as inhibition of p70S6K phosphorylation; type: cell-based
[18] = molecular target: Serine/threonine-protein kinase mTOR (Homo sapiens, UniProt P42345); test: Inhibition of human recombinant mTOR expressed in insect cells assessed as inhibition of phosphorylation of (GFP)-4-EBP1 protein after 30 mins by fluorescence resonance energy transfer assay
[19] = molecular target: T1, Phosphatidylinositol 4,5-bisphosphate 3-kinase catalytic subunit delta isoform (Homo sapiens) (UniProt O00329); test: Inhibition of PI3Kdelta (unknown origin) at 1 uM
T1 sequence (whole entry): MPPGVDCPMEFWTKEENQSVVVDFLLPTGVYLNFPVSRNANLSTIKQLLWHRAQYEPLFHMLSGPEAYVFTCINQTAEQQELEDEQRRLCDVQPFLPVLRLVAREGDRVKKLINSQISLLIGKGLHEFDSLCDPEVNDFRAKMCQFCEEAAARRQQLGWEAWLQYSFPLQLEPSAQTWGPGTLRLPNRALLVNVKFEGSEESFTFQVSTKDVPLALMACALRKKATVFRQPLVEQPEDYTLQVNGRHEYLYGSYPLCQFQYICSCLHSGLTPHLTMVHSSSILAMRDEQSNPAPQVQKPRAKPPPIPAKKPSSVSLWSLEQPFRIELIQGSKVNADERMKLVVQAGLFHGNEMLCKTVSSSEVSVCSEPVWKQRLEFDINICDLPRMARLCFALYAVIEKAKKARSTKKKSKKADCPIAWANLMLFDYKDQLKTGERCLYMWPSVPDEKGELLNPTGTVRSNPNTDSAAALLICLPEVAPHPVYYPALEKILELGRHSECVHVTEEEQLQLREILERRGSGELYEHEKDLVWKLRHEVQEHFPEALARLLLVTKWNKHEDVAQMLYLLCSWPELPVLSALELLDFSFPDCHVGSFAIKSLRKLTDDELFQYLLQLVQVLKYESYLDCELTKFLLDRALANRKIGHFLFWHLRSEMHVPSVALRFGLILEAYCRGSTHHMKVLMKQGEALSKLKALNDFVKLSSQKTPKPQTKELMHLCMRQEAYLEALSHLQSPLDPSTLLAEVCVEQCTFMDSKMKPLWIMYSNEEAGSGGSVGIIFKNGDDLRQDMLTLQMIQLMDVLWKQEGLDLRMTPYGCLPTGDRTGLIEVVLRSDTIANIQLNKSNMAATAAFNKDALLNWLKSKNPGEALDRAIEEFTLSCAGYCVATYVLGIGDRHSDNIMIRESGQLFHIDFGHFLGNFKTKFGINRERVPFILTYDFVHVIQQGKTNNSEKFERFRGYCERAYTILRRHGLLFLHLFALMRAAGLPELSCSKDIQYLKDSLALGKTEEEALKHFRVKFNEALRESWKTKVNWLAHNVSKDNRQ

Mus musculus [20] = test: Inhibition of mTORC2-mediated AKT phosphorylation in human PC3 cells xenografted in NCR mouse up to 5 mg/kg, po measured at 6 hrs; type: functional, organism-based; parameters: dose 5 mg/kg; conditions: PC-3
Canis familiaris = test: Unbound blood clearance in iv dosed dog; type: ADME, organism-based, Canis lupus familiaris; conditions: in vivo
[21] = Volume of distribution at steady state in iv dosed dog; type: ADME, organism-based, Canis lupus familiaris; conditions: in vivo, read-out: Vdss
Mus musculus [22] = test: Inhibition of mTORC1-mediated S6RP phosphorylation in human PC3 cells xenografted in NCR mouse up to 5 mg/kg, po measured at 6 hrs; type: functional, organism-based; parameters: dose 5 mg/kg; conditions: PC-3
Plasma [23] = test: Unbound plasma concentration in NCR nude mouse xenografted with human PC3 cells at 50 to 100 mg/kg, po measured at 6 to 10 hrs; type: ADME, organism-based, PC-3; parameters: route oral; conditions: in vivo
Mus musculus [24] = species: Mus musculus; conditions: NCR, NCI-PC3, 50 to 100 mg/kg
Plasma [25] = test: Plasma concentration in NCR nude mouse xenografted with human PC3 cells at 50 to 100 mg/kg, po measured at 6 to 10 hrs; type: ADME, organism-based, PC-3; parameters: route oral; conditions: in vivo
Mus musculus [26] = species: Mus musculus; conditions: NCR, NCI-PC3, 50 to 100 mg/kg; remark: listed apart in the source

SMILES | fraction unbound at 4 h, 5 µM [1] | Kinetic_solubility [2] | fraction unbound at 4 h, 5 µM [3] | EC50 (PC-3) [nM] | bioavailability [4] [%] | EC50 [5] [nM] | clearance [6] [mL/min/kg] | CLhep predicted [7] [mL/min/kg] | half-life [8] [h] | CLhep predicted [9] [mL/min/kg] | CLhep predicted [10] [mL/min/kg] | CL free (Mus musculus [11]) [mL/min/kg] | IC50 [12] [nM] | Vd [13] [L/kg] | fraction unbound at 4 h, 5 µM [14] | solubility kinetic [2] [µM] | also measured
CCNC(=O)Nc1ccc(-c2nc3c(c(N4CCOC[C@@H]4C)n2)C[C@@H]2CC[C@H]3N2C(C)=O)cc1 | 0.02 | soluble | 0.16 | 16 | 40 | 61 | 4.62 | 24 | 1.2 | 42 | 15 | 200 | 2 | 0.54 | 0.16 |  | 
CCNC(=O)Nc1ccc(-c2nc3c(c(N4CCOC[C@@H]4C)n2)C[C@@H]2CC[C@H]3N2C2COC2)cc1 | 0.13 | soluble | 0.24 | 29 | 82 | 75 | 4.8 | 27 | 2 | 51 | 14 | 38 | 3.4 | 0.53 | 0.15 |  | half-life [15]: 3.1 h; clearance [16]: 6 mL/min/kg; IC50 (Cytochrome P450 3A4): > 10000 nM; inhibition in vivo at 12.5 mg/kg [17]: 57%; IC50 (mTORC1): 2.7 nM; Ki [18]: 1.5 nM; inhibition [19]: 51%; inhibition (Mus musculus [20]): Active; CL free (Canis familiaris): 44 mL/min/kg; Vd [21]: 3 L/kg; inhibition (Mus musculus [22]): Active
CCNC(=O)Nc1ccc(-c2nc3c(c(N4CCOC[C@@H]4C)n2)[C@@H]2CC[C@H](C3)N2C2COC2)cc1 |  |  |  | 579 |  | 971 |  |  |  |  |  |  | 45 |  |  | > 75 | 
CCNC(=O)Nc1ccc(-c2nc3c(c(N4CCOC[C@@H]4C)n2)C[C@@H]2CC[C@H]3N2C)cc1 | 0.14 | soluble | 0.32 | 37 | 133 | 84 | 24 | 22 | 1.3 | 50 | 14 | 165 | 2.1 | 1.5 |  |  | 
CCNC(=O)Nc1ccc(-c2nc3c(c(N4CCOC[C@@H]4C)n2)[C@H]2CC[C@@H](C3)N2C2COC2)cc1 |  |  |  | 180 |  | 268 |  |  |  |  |  |  | 29 |  |  | > 75 | IC50 (Cytochrome P450 3A4): > 10000 nM
CCNC(=O)Nc1ccc(-c2nc3c(c(N4CCOC[C@@H]4C)n2)[C@H]2CC[C@@H](C3)N2C)cc1 | 0.32 |  | 0.73 | 103 | 114 | 97 | 67 | 18 | 0.8 | 42 | 12 | 207 | 3.9 | 4.5 | 0.62 | > 75 | Cp(f) (Plasma [23]): > 320 nM; inhibition (Mus musculus [24]): Active; concentration (Plasma [25]): > 1000 nM; inhibition (Mus musculus [26]): Active
CCNC(=O)Nc1ccc(-c2nc3c(c(N4CCOC[C@@H]4C)n2)[C@@H]2CC[C@H](C3)N2C)cc1 | 0.54 |  | 0.8 | 152 | 82 | 158 | 34 | 28 | 1.07 | 58 | 15 | 53 | 6.7 | 2.6 | 0.81 | > 75 | 
CCNC(=O)Nc1ccc(-c2nc3c(c(N4CCOC[C@@H]4C)n2)[C@H]2CC[C@@H](C3)N2CC)cc1 |  |  |  | 145 |  | 184 |  |  |  |  |  |  | 3.2 |  |  | > 75 | 
